# Screening results: PubChem, several laboratories
# Most compounds without a hit are left out; they make up all but 5.3% or so of the library.
# T cruzi repl – inhibitors of intracellular T. cruzi growth, primary screen, luminescence, NIH3T3 host cells. T. cruzi beta-gal in NIH3T3, 90 h. inhibition, % (no concentration beside the values). hit rate 1.4% among 300,000. AID 1885, 2009;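 active means mean inhibition across valid replicates above about 55%, limit read from the data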;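 further: signal also drops with host cell toxicity which is not excluded here; 0% = plate median of DMSO wells and 100% = zero luminescence signal; higher percent means less beta-gal luminescence so fewer parasites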
#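 Test system: β-gal T. cruzi (Tulahuen C4) inside NIH/3T3 cells / Quantity: 5,000 cells/well / Measured by: luminescence from GalScreen with 0.05% NP40, read after 60 min / Medium: DMEM plus 2% FBS / Measure: parasite load inhibition, % / Reagent: Tulahuen C4 trypomastigotes, 5000/well / Schedule: co-culture of at least 90 h after 3 h attachment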
# Mdm2 MdmX PPI – inhibitors of human Mdm2-MdmX association, primary screen, cell-based, luminescence, split luciferase, SaOS-2, uHTS; AID 485346, 2010; Protein Mdm4 (Homo sapiens) + E3 ubiquitin-protein ligase Mdm2 (Homo sapiens), …; hit rate 3% among 330,000; inhibition, % at 8 µM; SaOS-2 split-luciferase Mdm2/MdmX complementation;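 active means inhibition of at least 50% at 8 µM in the primary screen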
# Calb FLC – C. albicans growth inhibition with fluconazole, primary screen, CaCi-2 strain, Alamar Blue fluorescence. C. albicans CaCi-2 + fluconazole, 48 h. growth inhibition, % (no concentration beside the values). hit rate 0.57% among 300,000;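 active means growth inhibition above about 58% in most replicates, limit read from the data, passing the limit was not always enough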;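 further: all wells also contain fluconazole at 8 µg/ml as a sub-toxic cotreatment; 0% = median of DMSO wells and 100% = median of geldanamycin control wells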
# CSC inhib – cancer stem cell viability inhibitors, primary screen, luminescence. cancer stem cell-like cells viability. inhibition, % at 7.5 µM. hit rate 1.1% among 300,000. AID 2717, 2010; in the data active means inhibition above about 75%; tested in HMLE shEcad cells
# NLRP3 yeast inh – NALP3 inflammasome inhibitors in reconstituted yeast, primary screen, luminescence, uHTS. Yeast reconstituted NLRP3/ASC/caspase-1, beta-gal luminescence, 24 h. inhibition, % at 10 µM. hit rate 0.39% among 330,000. AID 2825, 2010;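 active means inhibition of 50% or more; inactive means inhibition below 50%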;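 further: plate controls were induced DMSO wells for no effect and uninduced yeast grown without galactose for full effect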
# Beta cell apopt – inhibitors of cytokine-induced beta cell apoptosis, primary screen, luminescence | INS-1E cytokine-induced death, ATP luminescence, 48 h; percent of positive-control rescue, neutral wells zero | protection from apoptosis, % (test concentration not listed) | hit rate 0.8% among 300,000 | AID 435005, 2010;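 active means Every replicate reaches about 75%, or at least half do and their mean reaches it too, limit read from the data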;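 further: 0% = cytokine-treated negative control wells and 100% = positive control rescue; higher means more ATP so stronger rescue from cytokine killing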
# NALP3 yeast conf – NALP3 inhibitors retested in yeast, confirmation, luminescence, single concentration. inhibition, % at 10 µM. yeast expressing human NALP3. shares compounds with NLRP3 yeast inh. hit rate 81% among 1,300; in the data active means inhibition above about 48%
# Casp1 ASC ctr – CASP1-PYCARD signaling inhibition in yeast, confirmatory test, counterassay for NLRP3 inhibitor program, one-dose; inhibition, % at 10 µM; shares compounds with NLRP3 yeast inh; yeast expressing Caspase-1-ASC, luminescence counter screen; AID 488784, 2010; hit rate 66% among 1,000
# NALP3 retest – NALP3 inhibitors in yeast, repeat test, confirmation, luminescence, single concentration, retest | shares compounds with NLRP3 yeast inh | yeast expressing human NALP3, luminescence read-out | inhibition, % at 10 µM | hit rate 53% among 1,000 | AID 488794, 2010
# Numbers without * were called inactive; x = no result shown; ! = not confirmed by another sample. Unless noted, no stated cut-off is given here; in the data, active means inhibition above about 50%; inactive means the rest.
SMILES,T cruzi repl,Mdm2 MdmX PPI,Calb FLC,CSC inhib,NLRP3 yeast inh,Beta cell apopt,NALP3 yeast conf,Casp1 ASC ctr,NALP3 retest
COc1ccc(C)cc1NC(=O)C1CCN(S(=O)(=O)c2ccc3c(c2)C(C)(C)C(=O)N3C)CC1,40,16,13,17,80*,4,47,15,17
O=C1C2N=NN(CC(=O)N3N=C(c4ccccc4)CC3c3ccc([N+](=O)[O-])cc3)C2C(=O)N1c1ccccc1 (stereo not given),-3,10,41,12,55*,4,71*,x,x
Cc1ccc(NC(=O)c2ccc(Cl)c(N3C(=O)C=CC3=O)c2)cc1,x,-2,-6,79*,-1,-6,x,x,x
Cn1cc(CNCc2cn[nH]c2-c2ccc(F)cc2)c(-c2ccc3c(c2)OCCO3)n1,-12,13,x,-10,-12,-3,x,x,x
Cc1ccc(C(=O)NC(=C(Cl)Cl)S(=O)(=O)c2ccc(Cl)cc2)cc1,-17,35,-11,-4,57*,-7,41,33,40
CC(=O)Nc1ccc(CN(C)CC2CCCN(CCc3cccc(C(F)(F)F)c3)C2)cc1 (stereo not given),31,11,-17,8,16,-3,x,x,x
NC(=S)N/N=C/c1ccc2cccc(OCc3ccccc3)c2n1,44,35,-5,-3,22,1,x,x,x
Cc1ccccc1OCc1nc(C#N)c(N2CCCC2)o1,15,21,37,-6,71*,-5,81*,83*,71*
Cc1ccc(NN2C(=O)C=C(c3ccc(Cl)cc3)C2=O)cc1,24,32,-40,62,95*,-5,47,x,x
CC1CN(c2ccc([N+](=O)[O-])c(NCCOc3ccccc3)c2)CC(C)N1 (stereo not given),42,25,-1,62,19,1,x,x,x
Cc1ccc(N2C(=O)NC3(CCCCC3)C2=O)cc1,-7,-1,0,-7,12,0,x,x,x
O=C(c1ccccc1)c1cccc(C(=O)c2ccccc2)c1,x,9,x,6,56*,-1,58*,54*,51*
CCc1cccc(NC(=O)CNC(=O)N2CC(=O)Nc3ccccc32)c1,6,26,-1,-12,6,-3,x,x,x
COc1ccc(Cl)cc1S(=O)(=O)NC(C)C(=O)NCc1ccccn1 (stereo not given),-12,7,16,-14,-14,-4,x,x,x
C#CCOCCOCCOCCNc1nc(N2CCN(C(=O)[C@H]([C@@H](C)CC)n3cc(CCCCN)nn3)CC2)nc(N2CCN(C(=O)[C@H](CCCCN)n3cc(CCC(=O)O)nn3)CC2)n1,x,6,x,-1,15,-4,x,x,x
CC(=O)NC(CC(=O)NC(C)c1ccc(Cl)cc1Cl)c1ccccc1 (stereo not given),3,12,5,3,4,3,x,x,x
CCN(CC)C(=S)SCC(=O)c1ccc(Br)cc1,6,-19,-23,18,55*,5,64*,x,x
COc1ccc(-c2cn[nH]c2-c2ccc(OCC(=O)NN)cc2O)cc1,0,21,-16,2,6,-10,x,x,x
CCC1Oc2ccccc2N(Cc2ccccc2C)C1=O (stereo not given),-1,18,-16,1,-151,-3,-22,x,x
COc1ccc2oc(=Nc3cccc(F)c3)c(C(N)=O)cc2c1,-21,22,40,21,50*,3,62*,63*,39
CC(=O)c1c(C)[nH]c(C(=O)OC(C)C(=O)Nc2ccc(C)c(S(=O)(=O)N3CCOCC3)c2)c1C (stereo not given),x,44,x,x,7,-17,x,x,x
CCCCN(C(=O)CCC(=O)Nc1cc(C)on1)C(C(=O)NC1CCCC1)c1ccccc1C (stereo not given),3,8,35,-10,21,-3,x,x,x
CN1CCN(Cn2cc(/C=C/C(=O)c3ccccc3)c3ccccc32)CC1,16,-156,19,18,67*,-3,74*,x,x
O=C(c1csc2c1CCCC2)N1CCN(c2cccc(C(F)(F)F)c2)CC1,4,12,20,26,-110,0,5,x,x
Cc1cccc(NC(=O)c2cc3ccccc3o2)c1,-29,-178,-10,22,54*,-2,72*,59*,52*
SMILES,T cruzi repl,Mdm2 MdmX PPI,Calb FLC,CSC inhib,NLRP3 yeast inh,Beta cell apopt,NALP3 yeast conf,Casp1 ASC ctr,NALP3 retest
COc1ccc(C)cc1-n1nnnc1SCC1CCCCO1 (stereo not given),13,3,-8,5,53*,4,34,x,x
O=C(COc1ccc(Cl)cc1[N+](=O)[O-])NC1CCCCC1,6,-119,-7,2,53*,4,48,58*,47
Cn1c(CC(=O)Nc2ccccc2)c(Sc2ccccc2)c2ccccc21,29,15,-17,-6,-4,-3,x,x,x
CC(=O)Oc1ccccc1C1OC(=O)c2ccccc2N1C(C)=O (stereo not given),-24,2,-8,-1,0,-7,x,x,x
Cc1csc2nc(O)c(C(=O)NCCC3=CCCCC3)c(=O)n12,4,39,-1,-13,56*,x,75*,29,55*
Cc1ccc(S(=O)(=O)CC(=O)Nc2nc(C(C)(C)C)cs2)cc1,-11,17,-1,-7,51*,-2,73*,61*,49
CC(C)C[C@]1(c2ccccc2)ON(c2ccccc2C(F)(F)F)C1=O,x,49,x,40,8,-11,x,x,x
CCC(=O)Nc1nc(C)c(-c2csc(Nc3cccc(C(=O)O)c3)n2)s1,-8,0,3,6,4,0,x,x,x
Cc1cccc(O)c1C,x,-17,x,x,-3,x,x,x,x
CC(C)COC(=O)N1CCN(S(=O)(=O)c2ccc3c(c2)CCC3)CC1,x,10,x,x,53*,-1,51*,21,29
O=C(Cn1c2ccc(F)cc2c2nc3n(c(=O)c21)CCS3)Nc1ccc(Cl)cc1F,19,37,3,-6,-4,15,x,x,x
COc1ccc(C(=O)c2ccccc2)c(OCC(=O)NC2CC2)c1,1,2,26,11,52*,0,70*,x,x
CCOc1ccc(C(=O)CCc2nc3ccccc3s2)cc1,16,17,17,-4,67*,14,67*,65*,60*
CCc1sc(C(=O)Nc2ncccc2O)cc1C,-5,-15,3,x,15,-2,x,x,x
Cc1c(Cc2ccccc2)sc(NC(=O)c2ccco2)c1C(N)=O,8,-3,43,13,85*,-3,92*,95*,86*
COc1ccc2cc(C(c3nnnn3C(C)(C)C)N3CCc4ccccc4C3)c(=O)[nH]c2c1 (stereo not given),x,4,x,14,14,25,x,x,x
Cc1ccn(-c2ccc(NC(=O)c3cccs3)cc2)n1,-4,-133,0,53,59*,4,82*,64*,35
